Measurements from ChEMBL document CHEMBL4373696, “Probing the Existence of a Metastable Binding Site at the β2-Adrenergic Receptor with Homobivalent Bitopic Ligands” (J Med Chem, 2019).

How the values were obtained:
[1] = target: T1, Beta-1 adrenergic receptor (Homo sapiens, UniProt P08588); assay: Antagonist activity at beta1 adrenergic receptor (unknown origin) stably expressed in HEK293 cell membranes assessed as inhibition of isoproterenol-induced cAMP production preincubated for 15 mins followed by isoproterenol addition and measured after 30 mins by TR-FRET assay; format: cell-based
T1 sequence (P08588 whole entry): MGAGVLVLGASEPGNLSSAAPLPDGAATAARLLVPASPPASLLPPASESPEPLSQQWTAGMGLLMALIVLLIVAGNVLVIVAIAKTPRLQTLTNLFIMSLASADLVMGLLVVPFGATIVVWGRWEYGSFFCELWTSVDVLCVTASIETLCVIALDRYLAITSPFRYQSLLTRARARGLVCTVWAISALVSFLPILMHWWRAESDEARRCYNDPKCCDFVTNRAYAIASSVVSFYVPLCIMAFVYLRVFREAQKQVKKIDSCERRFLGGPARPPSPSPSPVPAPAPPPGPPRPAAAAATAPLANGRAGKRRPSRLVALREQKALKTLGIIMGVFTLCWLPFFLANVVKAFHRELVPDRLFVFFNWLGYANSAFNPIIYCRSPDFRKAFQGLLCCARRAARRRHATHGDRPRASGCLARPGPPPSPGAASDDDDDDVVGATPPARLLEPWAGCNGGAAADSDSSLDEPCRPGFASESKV
Procedure, shortened: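 Membranes from HEK293 cells stably overexpressing β1AR; ligand's blockade of isoproterenol-stimulated cAMP production measured; pIC50 as mean ± SEM from 3-8 independent experiments run in duplicate.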

[2] = target: T2, Beta-2 adrenergic receptor (Homo sapiens, UniProt P07550); assay: Antagonist activity at beta2 adrenergic receptor (unknown origin) stably expressed in HEK293 cell membranes assessed as inhibition of isoproterenol-induced cAMP production preincubated for 15 mins followed by isoproterenol addition and measured after 30 mins by TR-FRET assay; format: functional, cell-based
T2 sequence (P07550 whole entry): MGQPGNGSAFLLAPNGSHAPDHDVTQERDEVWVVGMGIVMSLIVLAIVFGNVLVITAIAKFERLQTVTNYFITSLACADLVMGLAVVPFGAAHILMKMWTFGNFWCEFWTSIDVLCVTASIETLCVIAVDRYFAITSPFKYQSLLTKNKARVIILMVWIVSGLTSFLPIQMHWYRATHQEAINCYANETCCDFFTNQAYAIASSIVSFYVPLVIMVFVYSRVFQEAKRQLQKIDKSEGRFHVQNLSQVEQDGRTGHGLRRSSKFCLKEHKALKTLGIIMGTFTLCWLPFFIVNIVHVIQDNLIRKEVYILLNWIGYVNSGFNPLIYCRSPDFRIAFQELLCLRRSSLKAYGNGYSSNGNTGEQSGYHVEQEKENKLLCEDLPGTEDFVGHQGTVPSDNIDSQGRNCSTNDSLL

Homo sapiens [3] = species on record: Homo sapiens; assay: Selectivity ratio of IC50 for antagonist activity at beta1 adrenergic receptor (unknown origin) stably expressed in HEK293 cell membranes to IC50 for antagonist activity at beta2 adrenergic receptor (unknown origin) stably expressed in HEK293 cell membranes; format: cell-based
[4] = target: T2, Beta-2 adrenergic receptor; assay: Antagonist activity at beta2 adrenergic receptor (unknown origin) expressed in HEK293 cell assessed as inhibition of isoproterenol-induced cAMP production preincubated for 15 mins followed by isoproterenol addition and measured after 15 mins; format: functional, cell-based
[5] = target: T1, Beta-1 adrenergic receptor; assay: Displacement of [3H]DHA from beta1 adrenergic receptor (unknown origin) stably expressed in HEK293 cell membranes measured after 90 mins by scintillation counting analysis
[6] = target: T2, Beta-2 adrenergic receptor; assay: Displacement of [3H]DHA from beta2 adrenergic receptor (unknown origin) stably expressed in HEK293 cell membranes measured after 90 mins by scintillation counting analysis
Homo sapiens [7] = species on record: Homo sapiens; assay: Selectivity ratio of Ki for displacement of [3H]DHA from beta1 adrenergic receptor (unknown origin) stably expressed in HEK293 cell membranes to displacement of [3H]DHA from beta2 adrenergic receptor (unknown origin) stably expressed in HEK293 cell membranes

| IC50 [1] | IC50 [2] | IC50 [4] | Ki [5] | Ki [6] | Ki ([6]; read-out: pKi (converted)) | Structure (SMILES) | Ratio IC50 (Homo sapiens [3]) | Ratio Ki (Homo sapiens [7]) |
| --- | --- | --- | --- | --- | --- | --- | --- | --- |
| 372 nM | 7.59 nM | 1.58 nM | 44.7 nM | 1.91 nM | 1.17 nM | CC(C)NC[C@H](O)COc1ccccc1CCCNC(=O)NCCCc1ccccc1OC[C@@H](O)CNC(C)C | 49.2 | 38 |
| 1780 nM | 8.32 nM | – | – | – | – | CC(C)NC[C@H](O)COc1ccccc1CCC(=O)NCCCNC(=O)CCc1ccccc1OC[C@@H](O)CNC(C)C | 214 | – |
| 13.8 nM | 6.92 nM | 25.7 nM | 1.26 nM | – | 1.15 nM | CC(C)NC[C@H](O)COc1ccccc1CCCCCCCCCCCCc1ccccc1OC[C@@H](O)CNC(C)C | 2 | 1.1 |
| 2040 nM | 75.9 nM | 3.31 nM | 269 nM | – | 11.7 nM | CC(C)NC[C@H](O)COc1ccccc1CCC(=O)NCCNC(=O)CCc1ccccc1OC[C@@H](O)CNC(C)C | 26.5 | 22.9 |
| 14.5 nM | 1.58 nM | 1.78 nM | 3.98 nM | – | 0.38 nM | CC(C)NC[C@H](O)COc1ccccc1CCCCNC(=O)NCCCCc1ccccc1OC[C@@H](O)CNC(C)C | 9.2 | 10.5 |
| – | 3.89 nM | – | – | – | – | COc1ccccc1CCCC(=O)NCCNC(=O)CCCc1ccccc1OC[C@@H](O)CNC(C)C | – | – |
| 19.5 nM | 4.68 nM | 2.04 nM | 2.88 nM | – | 0.891 nM | CC(C)NC[C@H](O)COc1ccccc1CCn1cc(CNCc2cn(CCc3ccccc3OC[C@@H](O)CNC(C)C)nn2)nn1 | 4.2 | 3.24 |
| – | 13.8 nM | – | – | – | – | COc1ccccc1CCCNC(=O)NCCCc1ccccc1OC[C@@H](O)CNC(C)C | – | – |
| 4.68 nM | 2.88 nM | 1.2 nM | 1.1 nM | – | 0.437 nM | CC(C)NC[C@H](O)COc1ccccc1CCCn1cc(CNCc2cn(CCCc3ccccc3OC[C@@H](O)CNC(C)C)nn2)nn1 | 1.6 | 2.51 |
| 126 nM | 16.2 nM | 2.19 nM | 19.5 nM | – | 3.47 nM | CC(C)NC[C@H](O)COc1ccccc1CCNC(=O)NCCc1ccccc1OC[C@@H](O)CNC(C)C | 7.7 | 5.62 |
| 490 nM | 64.6 nM | 6.31 nM | 83.2 nM | – | 15.5 nM | CC(C)NC[C@H](O)COc1ccccc1Cn1cc(CNCc2cn(Cc3ccccc3OC[C@@H](O)CNC(C)C)nn2)nn1 | 7.6 | 5.37 |
| 3630 nM | 170 nM | 12 nM | 479 nM | – | 38.9 nM | CC(C)NC[C@H](O)COc1ccccc1-n1cc(CNCc2cn(-c3ccccc3OC[C@@H](O)CNC(C)C)nn2)nn1 | 21.4 | 12.3 |
| – | 5.89 nM | – | – | – | – | CC(C)NC[C@H](O)COc1ccccc1CCCC(=O)NCCNC(=O)CCCc1ccccc1 | – | – |
| 11.2 nM | 3.8 nM | 13.8 nM | 1.82 nM | – | 1.51 nM | CC(C)NC[C@H](O)COc1ccccc1CCCCCCCCCCc1ccccc1OC[C@@H](O)CNC(C)C | 2.9 | 1.2 |
| 27.5 nM | 3.8 nM | 3.24 nM | 6.46 nM | – | 0.955 nM | CC(C)NC[C@H](O)COc1ccccc1CCCCCCc1ccccc1OC[C@@H](O)CNC(C)C | 7.2 | 6.76 |
| – | 64.6 nM | – | – | – | – | CCCC(=O)NCCNC(=O)CCCc1ccccc1OC[C@@H](O)CNC(C)C | – | – |
| 20 nM | 2.34 nM | 5.25 nM | 4.17 nM | – | 0.794 nM | CC(C)NC[C@H](O)COc1ccccc1CCCCCCCCc1ccccc1OC[C@@H](O)CNC(C)C | 8.6 | 5.25 |
| 28.2 nM | 6.46 nM | – | – | – | – | CC(C)NC[C@H](O)COc1ccccc1CCCC(=O)NCCCNC(=O)CCCc1ccccc1OC[C@@H](O)CNC(C)C | 4.3 | – |
| 26.3 nM | 6.61 nM | 1.55 nM | 8.91 nM | 1.29 nM | 0.759 nM | CC(C)NC[C@H](O)COc1ccccc1CCCC(=O)NCCNC(=O)CCCc1ccccc1OC[C@@H](O)CNC(C)C | 4 | 11.8 |
| 97.7 nM | 74.1 nM | – | – | – | – | CC(C)NC[C@H](O)COc1ccccc1OCCOCCOCCOc1ccccc1OC[C@@H](O)CNC(C)C | 1.3 | – |
| 5.62 nM | 1.74 nM | – | – | – | – | CC(C)NC[C@H](O)COc1ccccc1CCCCCNC(=O)NCCCCCc1ccccc1OC[C@@H](O)CNC(C)C | 3.2 | – |
| 4470 nM | 214 nM | – | – | – | – | CC(C)NC[C@@H](O)COc1ccccc1CCCC(=O)NCCNC(=O)CCCc1ccccc1OC[C@H](O)CNC(C)C | 20.9 | – |
| 11000 nM | 2630 nM | 214 nM | 2570 nM | – | 468 nM | CC(C)NC[C@H](O)COc1ccccc1CC(=O)NCCNC(=O)Cc1ccccc1OC[C@@H](O)CNC(C)C | 4.1 | 5.5 |
| 182 nM | 11.2 nM | – | – | – | – | CC(C)NC[C@H](O)COc1ccccc1CCCC(=O)NCCCCNC(=O)CCCc1ccccc1OC[C@@H](O)CNC(C)C | 16.2 | – |
| – | 85.1 nM | – | – | – | – | CCCNC(=O)NCCCc1ccccc1OC[C@@H](O)CNC(C)C | – | – |
| – | 14.1 nM | – | – | – | – | CC(C)NC[C@H](O)COc1ccccc1CCCNC(=O)NCCCc1ccccc1 | – | – |
| 234 nM | 46.8 nM | – | – | – | – | CC(C)NC[C@H](O)COc1ccccc1OCCOCCOc1ccccc1OC[C@@H](O)CNC(C)C | 5 | – |
